The source of these data is ChEMBL document CHEMBL4229376, “Optimization of the pharmacokinetic properties of potent anti-trypanosomal triazine derivatives” (Eur J Med Chem, 2018).

The source made the active and inactive calls. No cut-off for these calls is given here.

The subject of data set [1] is Trypanosoma brucei brucei. In words: Antitrypanosomal activity against Trypanosoma brucei brucei Squib 427 infected in Swiss mouse assessed as mouse survival at 10 mg/kg, ip administered as single dose for 5 days and measured on day 14 post infection. Format: functional, organism-based. An outline of the steps: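 Acute T. b. brucei mouse infection model. Dosing was PO or IP at 10–50 mg/kg, once (SID) or twice (BID) daily for 5 days after infection, with 3 mice per group. […] Read-outs were mean survival time and survivors on day 14 post infection.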

Data set [2] deals with Trypanosoma brucei brucei. In words: Antitrypanosomal activity against Trypanosoma brucei brucei Squib 427 infected in Swiss mouse assessed as mean survival days at 10 mg/kg, ip administered as single dose for 5 days. Format: functional. An outline of the steps:
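Acute mouse infection model with T. b. brucei. Dosing ran for 5 days after infection, orally or intraperitoneally, once or twice daily. Groups were 3 mice each, with vehicle-treated infected controls. The read-out was mean survival time in days, plus the number of survivors on day 14 post-infection.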

The subject of data set [3] is Trypanosoma brucei brucei. The data set is described as follows: Antitrypanosomal activity against Trypanosoma brucei brucei Squib 427 assessed as reduction in parasite growth at 7 to 14 times IC50 after 18 to 48 hrs resazurin dye-based fluorimetric analysis. Format: functional, organism-based. An outline of the steps:
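In vitro time course of T. b. brucei growth in the presence of compound, with parasite growth expressed as % of control.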
Background: Resazurin is reduced to fluorescent resorufin, in cell work by metabolically active cells.

Data set [4] deals with Trypanosoma brucei brucei. The data set is described as follows: Antitrypanosomal activity against suramin-sensitive Trypanosoma brucei brucei Squib 427 after 72 hrs by resazurin dye-based fluorimetric analysis. The data set is classed as functional, organism-based. The note with it: Squib 427, 72 h.
The next data set concerns Trypanosoma cruzi. The data set is described as follows: Antitrypanosomal activity against nifurtimox-sensitive Trypanosoma cruzi Tulahuen CL2 infected in human MRC5 SV2 cells assessed as reduction in parasite burden after 168 hrs by CPRG and Nonidet based spectrophotometric analysis. The note with it: Tulahuen CL2, MRC-5 SV2, 168 h. The data set is classed as functional, organism-based.

A further data set has as its system Leishmania infantum. In words: Antileishmanial activity against Leishmania infantum MHOM/MA (BE)/67 amastigotes infected in primary peritoneal mouse macrophages after 120 hrs by giemsa staining-based microscopic analysis. The note with it: MHOM/MA (BE)/67, 120 h. Format: functional, organism-based.
The test system of another data set is Plasmodium falciparum. In words: Antiplasmodial activity against chloroquine-resistant Plasmodium falciparum K1 infected in human erythrocytes after 72 hrs by Malstat reagent-based spectrophotometric analysis. The data set is classed as functional, organism-based. The note with it: K1, 72 h.
Data set [5] can be described thus: Cytotoxicity against human MRC5 SV2 cells after 72 hrs by resazurin dye-based fluorimetric analysis. The data set is classed as cell-based. The note with it: MRC-5 SV2, 72 h.
A further data set deals with Peritoneal macrophage. The data set is described as follows: Cytotoxicity against mouse primary peritoneal macrophages after 72 hrs by resazurin dye-based fluorimetric analysis. Format: cell-based.
A short description of data set [6]: Drug metabolism in mouse liver microsomes assessed as CYP450 mediated compound […] by measuring parent compound remaining at 5 uM after 15 mins in presence of NADPH by UPLC/MS/ESI analysis. The note with it: read-out: Stability. Format: ADME. On the technique in general: Liver microsomes are a subcellular fraction often used to study metabolism.
Data set [7] can be described thus: Drug metabolism in mouse liver microsomes assessed as CYP450 mediated compound […] by measuring parent compound remaining at 5 uM after 30 mins in presence of NADPH by UPLC/MS/ESI analysis. The data set is classed as ADME. The note with it: read-out: Stability.
Data set [8] in a line: Drug metabolism in mouse liver microsomes assessed as CYP450 mediated compound […] by measuring parent compound remaining at 5 uM after 60 mins in presence of NADPH by UPLC/MS/ESI analysis. Format: ADME. The note with it: read-out: Stability.
Data set [9] is described as follows: Drug metabolism in mouse liver microsomes assessed as UGT mediated compound […] by measuring parent compound remaining at 5 uM after 15 mins in presence of UDPGA by UPLC/MS/ESI analysis. The data set is classed as ADME. The note with it: 0.25 h. An outline of the steps: (§1)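 Metabolic stability was run with mouse liver microsomal fraction (S9) and read as percent parent compound remaining over incubation time. Diclofenac served as the reference compound.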

The nature of data set [10]: Drug metabolism in mouse liver microsomes assessed as UGT mediated compound […] by measuring parent compound remaining at 5 uM after 30 mins in presence of UDPGA by UPLC/MS/ESI analysis. The data set is classed as ADME. The note with it: 0.5 h. An outline of the steps:
as §1

A short description of data set [11]: Drug metabolism in mouse liver microsomes assessed as UGT mediated compound […] by measuring parent compound remaining at 5 uM after 60 mins in presence of UDPGA by UPLC/MS/ESI analysis. The data set is classed as ADME. The note with it: 1 h. An outline of the steps:
as §1

The nature of data set [12]: Drug metabolism in human liver microsomes assessed as CYP450 mediated compound […] by measuring parent compound remaining at 5 uM after 15 mins in presence of NADPH by UPLC/MS/ESI analysis. The data set is classed as ADME. The note with it: read-out: Stability.
Data set [13] can be described thus: Drug metabolism in human liver microsomes assessed as CYP450 mediated compound […] by measuring parent compound remaining at 5 uM after 30 mins in presence of NADPH by UPLC/MS/ESI analysis. The data set is classed as ADME. The note with it: read-out: Stability.
The nature of data set [14]: Drug metabolism in human liver microsomes assessed as CYP450 mediated compound […] by measuring parent compound remaining at 5 uM after 60 mins in presence of NADPH by UPLC/MS/ESI analysis. Format: ADME. The note with it: read-out: Stability.
Data set [15] can be described thus: Drug metabolism in human liver microsomes assessed as UGT mediated compound […] by measuring parent compound remaining at 5 uM after 15 mins in presence of UDPGA by UPLC/MS/ESI analysis. Format: ADME. The note with it: read-out: Stability.
Data set [16] is described as follows: Drug metabolism in human liver microsomes assessed as UGT mediated compound […] by measuring parent compound remaining at 5 uM after 30 mins in presence of UDPGA by UPLC/MS/ESI analysis. The note with it: read-out: Stability. The data set is classed as ADME.
Data set [17] in a line: Drug metabolism in human liver microsomes assessed as UGT mediated compound […] by measuring parent compound remaining at 5 uM after 60 mins in presence of UDPGA by UPLC/MS/ESI analysis. The note with it: read-out: Stability. Format: ADME.
Data set [18] in a line: Drug metabolism in human plasma assessed as parent compound remaining after 15 mins by UPLC/MS/ESI analysis. Format: ADME, cell-free.
The nature of data set [19]: Drug metabolism in human plasma assessed as parent compound remaining after 30 mins by UPLC/MS/ESI analysis. The data set is classed as ADME, cell-free.
A short description of data set [20]: Drug metabolism in human plasma assessed as parent compound remaining after 60 mins by UPLC/MS/ESI analysis. The data set is classed as ADME, cell-free. The note with it: read-out: Stability.
Data set [21] is described as follows: Drug metabolism in human plasma assessed as parent compound remaining after 1440 mins by UPLC/MS/ESI analysis. The data set is classed as ADME, cell-free. An outline of the steps: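 Compound incubated in human plasma for 24 h at 37 °C, and the fraction of parent compound remaining was determined.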

Take `Cc1ccc(C(=O)Nc2ccc(S(=O)(=O)O)c3cc(S(=O)(=O)O)cc(S(=O)(=O)O)c23)cc1NC(=O)c1cccc(NC(=O)Nc2cccc(C(=O)Nc3cc(C(=O)Nc4ccc(S(=O)(=O)O)c5cc(S(=O)(=O)O)cc(S(=O)(=O)O)c45)ccc3C)c2)c1` [SURAMIN]: the outcome in data set [1] and in data set [3] was Active. In data set [2], the MST is over 7 days.

With `Cc1cc(C)c(Oc2nc(N)nc(Nc3ccc(F)cc3)n2)c(C)c1`, the IC50 in data set [4] was 0.3 µM; in the data set with Trypanosoma cruzi, over 64 µM; with Leishmania infantum, over 64 µM; in the data set on Plasmodium falciparum, over 64 µM; in [5], over 64 µM; with Peritoneal macrophage, over 64 µM. Further, the figures for the remaining at 0.25 h, 5 µM in data set [6], in data set [12] and in [15] were 22%, 53% and 95%, respectively. For the same molecule, the values for the remaining at 0.5 h, 5 µM in data set [7], in [13] and in data set [16] were 4%, 33% and 118%, respectively. The remaining at 1 h, 5 µM in data set [8] was 0.3%; in [14], 13%; in data set [17], 91%. Moreover, the Stability in data set [9] is on record as 94%; in data set [10], 102%; in data set [11] it was 112%; in data set [21] (24 h) it was 151%. In data set [18] (read-out: Stability), the remaining at 0.25 h stood at 100%. The remaining at 0.5 h in data set [19] (read-out: Stability) came out at 104%. In data set [20], the remaining at 1 h was 115%.

Consider `Cc1ccc(Oc2nc(N)nc(Nc3ccc(F)cc3)n2)c(Cl)c1`, for which the IC50 in [4] is 0.5 µM; in the data set with Trypanosoma cruzi it was 7.8 µM; in the data set with Leishmania infantum, 27.3 µM; with Plasmodium falciparum, 51.7 µM; in data set [5], over 64 µM; in the data set with Peritoneal macrophage, 32 µM. Further, the results for the remaining at 0.25 h, 5 µM in data set [6], in [12] and in data set [15] were 25%, 90% and 88%, respectively. The remaining at 0.5 h, 5 µM in data set [7] worked out at 6%; in data set [13] it was 87%; in [16], 88%. Further, the remaining at 1 h, 5 µM stood at 1.4% in [8], 67% in data set [14] and 79% in data set [17]. Also, the Stability in [9] is listed as 108%; in [10] it was 109%; in data set [11], 113%; in data set [18] (0.25 h) it was 121%; in data set [19] (0.5 h) it was 124%. Also, the remaining at 1 h in [20] amounted to 117%. In addition, in data set [21] (read-out: Stability), the remaining at 24 h was 100%.

One may read the IC50 as the concentration that inhibits the measured activity by half.
